Measurements as given in ChEMBL document CHEMBL3864175, “Sulfonamides as Selective NaV1.7 Inhibitors: Optimizing Potency and Pharmacokinetics to Enable in Vivo Target Engagement” (ACS Med Chem Lett, 2016).

Assays:
[1] = target: Sodium channel protein type 9 subunit alpha (Homo sapiens, UniProt Q15858); assay: Inhibition of human Nav1.7 expressed in HEK293 cells assessed as inhibition of sodium current at holding potential of -125 mV measured for 3 to 5 mins by whole cell voltage clamp method; format: cell-based
[2] = Apparent permeability in MDCK cells; format: ADME, cell-based, Canis lupus familiaris; details: dog
How it was run: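 Apparent permeability measured in parental MDCK cells.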

[3] = Dissociation constant, pKa of the compound at pH 1.7 to 11.2 by capillary electrophoresis method; format: physicochemical
How it was run: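 pKa values calculated from capillary electrophoresis data collected over pH 1.7 to 11.2.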

[4] = target: Sodium channel protein type 9 subunit alpha (Rattus norvegicus, UniProt O08562); assay: Inhibition of 20% inactivated rat Nav1.7 expressed in HEK293T cells assessed as inhibition of sodium current measured for 3 to 5 mins by whole cell voltage clamp method; format: cell-based, HEK-293T
[5] = target: Sodium channel protein type 9 subunit alpha (Mus musculus, UniProt Q62205); assay: Inhibition of 20% inactivated Nav1.7 in C57BL/6 mouse DRG neurons assessed as inhibition of sodium currents in presence of TTX by whole cell patch clamp assay
How it was run: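 Electrophysiology of TTX-sensitive sodium channels recorded from the cell bodies of sensory neurons freshly dissociated from mouse dorsal root ganglia.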

[6] = target: Sodium channel protein type 3 subunit alpha (Homo sapiens, UniProt Q9NY46); assay: Inhibition of 20% inactivated human Nav1.3 expressed in CHO cells assessed as inhibition of peak inward current by whole cell patch clamp method; format: cell-based
[7] = Clearance in dog at 0.5 mg/kg, iv by LC-MS/MS analysis; format: ADME, organism-based, Canis lupus familiaris; details: in vivo
[8] = Half life in rat at 0.5 mg/kg, iv by LC-MS/MS analysis; format: ADME, organism-based; details: in vivo
How it was run: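 Male rats, n = 2 per group, dosed intravenously at 0.5 mg/kg as a solution in 100% DMSO. Unbound clearance is derived from total clearance.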

[9] = Half life in dog at 0.5 mg/kg, iv by LC-MS/MS analysis; format: ADME, organism-based, Canis lupus familiaris; details: in vivo
How it was run: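 Dogs dosed intravenously at 0.5 mg/kg in 30% HPBCD/70% water, brought to pH 10 with KOH.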

[10] = Tmax in rat at 10 mg/kg, po by LC-MS/MS analysis; format: ADME, organism-based; details: in vivo
How it was run: (§1)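 Rats dosed orally at 10 mg/kg as a solution in 30% HPBCD/70% water, brought to pH 10 with KOH.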

[11] = Oral bioavailability in rat at 10 mg/kg by LC-MS/MS analysis; format: ADME, organism-based; details: in vivo; how it was run: as §1
[12] = Drug excretion in bile duct cannulated Sprague-Dawley rat urine assessed as parent compound at 1 mg/kg, iv administered through catheter measured up to 24 hrs by LC-MS/MS analysis; format: ADME, organism-based; details: read-out: Drug excretion
Mus musculus [13] = assay: Antipruritic activity in histamine-induced scratching C57BL/6 mouse model assessed as reduction in scratching bouts administered orally 120 mins prior to histamine challenge measured after 30 mins relative to vehicle-treated control; format: functional
How it was run: (§2)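 Male C57BL/6 mice dosed orally 120 min before intradermal histamine. Scratching bouts counted over 30 min and compared with vehicle by one-way ANOVA with Dunnett's test. Total and unbound plasma levels taken 30 min after histamine.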

[14] = Total plasma concentration in histamine induced C57BL/6 mouse model of scratching at 5 mg/kg, po pretreated for 120 mins followed by histamine-challenge measured after 30 mins; format: ADME, organism-based; how it was run: as §2
[15] = Total plasma concentration in histamine induced C57BL/6 mouse model of scratching at 20 mg/kg, po pretreated for 120 mins followed by histamine-challenge measured after 30 mins; format: ADME, organism-based; how it was run: as §2
[16] = Unbound plasma concentration in histamine induced C57BL/6 mouse model of scratching at 20 mg/kg, po pretreated for 120 mins followed by histamine-challenge measured after 30 mins; format: ADME, organism-based; details: in vivo, 0.5 h; how it was run: as §2
[17] = Unbound plasma concentration in histamine induced C57BL/6 mouse model of scratching at 60 mg/kg, po pretreated for 120 mins followed by histamine-challenge measured after 30 mins; format: ADME, organism-based; details: in vivo, 0.5 h; how it was run: as §2
Mus musculus [18] = assay: Toxicity in C57BL/6 mouse assessed as reduction in locomotor activity at 5 to 60 mg/kg, po measured after 4 hrs by open field movement assay; format: organism-based; details: in vivo

Sodium channel protein type 9 subunit alpha (Homo sapiens, UniProt Q15858), sequence (Q15858 whole entry): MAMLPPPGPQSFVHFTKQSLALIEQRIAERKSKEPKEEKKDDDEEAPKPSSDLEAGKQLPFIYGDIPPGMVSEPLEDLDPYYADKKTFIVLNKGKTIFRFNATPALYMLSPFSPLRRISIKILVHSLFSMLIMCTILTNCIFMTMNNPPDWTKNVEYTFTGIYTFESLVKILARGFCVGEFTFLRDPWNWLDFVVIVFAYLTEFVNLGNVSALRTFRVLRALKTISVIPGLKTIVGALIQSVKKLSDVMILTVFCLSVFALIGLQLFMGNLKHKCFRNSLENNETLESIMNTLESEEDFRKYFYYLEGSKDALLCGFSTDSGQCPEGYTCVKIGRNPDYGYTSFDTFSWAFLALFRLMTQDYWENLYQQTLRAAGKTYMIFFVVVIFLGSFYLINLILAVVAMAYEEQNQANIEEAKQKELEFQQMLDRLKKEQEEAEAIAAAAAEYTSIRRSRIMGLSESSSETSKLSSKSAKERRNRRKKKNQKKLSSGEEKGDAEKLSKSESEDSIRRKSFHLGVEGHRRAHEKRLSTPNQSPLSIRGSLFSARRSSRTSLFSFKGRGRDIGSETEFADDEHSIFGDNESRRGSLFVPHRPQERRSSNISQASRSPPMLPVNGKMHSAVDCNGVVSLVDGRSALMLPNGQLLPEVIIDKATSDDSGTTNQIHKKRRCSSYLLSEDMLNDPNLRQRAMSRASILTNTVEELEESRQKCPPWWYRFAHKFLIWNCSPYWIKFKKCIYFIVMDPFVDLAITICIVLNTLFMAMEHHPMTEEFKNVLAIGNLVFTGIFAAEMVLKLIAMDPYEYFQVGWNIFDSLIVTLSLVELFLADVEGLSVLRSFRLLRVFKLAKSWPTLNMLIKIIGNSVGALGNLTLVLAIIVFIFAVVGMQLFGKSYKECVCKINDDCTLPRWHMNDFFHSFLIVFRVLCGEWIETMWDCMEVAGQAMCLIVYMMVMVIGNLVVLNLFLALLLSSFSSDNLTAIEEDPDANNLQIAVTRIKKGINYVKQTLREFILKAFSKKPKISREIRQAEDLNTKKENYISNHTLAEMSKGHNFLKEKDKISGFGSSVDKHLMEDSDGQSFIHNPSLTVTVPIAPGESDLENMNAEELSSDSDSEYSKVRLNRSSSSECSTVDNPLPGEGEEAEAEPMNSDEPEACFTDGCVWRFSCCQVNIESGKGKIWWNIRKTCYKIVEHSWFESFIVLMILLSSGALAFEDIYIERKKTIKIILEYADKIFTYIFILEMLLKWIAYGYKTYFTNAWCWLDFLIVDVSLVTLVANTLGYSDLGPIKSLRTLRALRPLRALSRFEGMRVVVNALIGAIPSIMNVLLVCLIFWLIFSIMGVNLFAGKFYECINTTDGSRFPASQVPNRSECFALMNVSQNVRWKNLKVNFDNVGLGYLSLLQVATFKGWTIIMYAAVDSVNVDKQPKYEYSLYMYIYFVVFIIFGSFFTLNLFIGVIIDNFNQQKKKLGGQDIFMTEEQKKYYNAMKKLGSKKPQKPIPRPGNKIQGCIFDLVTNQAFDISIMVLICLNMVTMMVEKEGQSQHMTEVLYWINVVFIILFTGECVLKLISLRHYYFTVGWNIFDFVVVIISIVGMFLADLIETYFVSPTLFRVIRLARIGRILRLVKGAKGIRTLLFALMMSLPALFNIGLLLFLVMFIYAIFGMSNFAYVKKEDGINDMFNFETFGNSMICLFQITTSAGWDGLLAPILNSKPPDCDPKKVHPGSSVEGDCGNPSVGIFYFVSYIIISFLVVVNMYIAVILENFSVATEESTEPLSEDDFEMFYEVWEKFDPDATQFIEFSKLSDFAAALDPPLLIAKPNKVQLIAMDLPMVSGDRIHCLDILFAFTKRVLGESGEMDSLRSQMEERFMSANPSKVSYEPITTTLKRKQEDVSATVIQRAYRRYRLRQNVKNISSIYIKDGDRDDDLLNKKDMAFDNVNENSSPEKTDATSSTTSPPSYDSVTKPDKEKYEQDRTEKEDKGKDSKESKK
Sodium channel protein type 9 subunit alpha (Rattus norvegicus, UniProt O08562), sequence (O08562 whole entry): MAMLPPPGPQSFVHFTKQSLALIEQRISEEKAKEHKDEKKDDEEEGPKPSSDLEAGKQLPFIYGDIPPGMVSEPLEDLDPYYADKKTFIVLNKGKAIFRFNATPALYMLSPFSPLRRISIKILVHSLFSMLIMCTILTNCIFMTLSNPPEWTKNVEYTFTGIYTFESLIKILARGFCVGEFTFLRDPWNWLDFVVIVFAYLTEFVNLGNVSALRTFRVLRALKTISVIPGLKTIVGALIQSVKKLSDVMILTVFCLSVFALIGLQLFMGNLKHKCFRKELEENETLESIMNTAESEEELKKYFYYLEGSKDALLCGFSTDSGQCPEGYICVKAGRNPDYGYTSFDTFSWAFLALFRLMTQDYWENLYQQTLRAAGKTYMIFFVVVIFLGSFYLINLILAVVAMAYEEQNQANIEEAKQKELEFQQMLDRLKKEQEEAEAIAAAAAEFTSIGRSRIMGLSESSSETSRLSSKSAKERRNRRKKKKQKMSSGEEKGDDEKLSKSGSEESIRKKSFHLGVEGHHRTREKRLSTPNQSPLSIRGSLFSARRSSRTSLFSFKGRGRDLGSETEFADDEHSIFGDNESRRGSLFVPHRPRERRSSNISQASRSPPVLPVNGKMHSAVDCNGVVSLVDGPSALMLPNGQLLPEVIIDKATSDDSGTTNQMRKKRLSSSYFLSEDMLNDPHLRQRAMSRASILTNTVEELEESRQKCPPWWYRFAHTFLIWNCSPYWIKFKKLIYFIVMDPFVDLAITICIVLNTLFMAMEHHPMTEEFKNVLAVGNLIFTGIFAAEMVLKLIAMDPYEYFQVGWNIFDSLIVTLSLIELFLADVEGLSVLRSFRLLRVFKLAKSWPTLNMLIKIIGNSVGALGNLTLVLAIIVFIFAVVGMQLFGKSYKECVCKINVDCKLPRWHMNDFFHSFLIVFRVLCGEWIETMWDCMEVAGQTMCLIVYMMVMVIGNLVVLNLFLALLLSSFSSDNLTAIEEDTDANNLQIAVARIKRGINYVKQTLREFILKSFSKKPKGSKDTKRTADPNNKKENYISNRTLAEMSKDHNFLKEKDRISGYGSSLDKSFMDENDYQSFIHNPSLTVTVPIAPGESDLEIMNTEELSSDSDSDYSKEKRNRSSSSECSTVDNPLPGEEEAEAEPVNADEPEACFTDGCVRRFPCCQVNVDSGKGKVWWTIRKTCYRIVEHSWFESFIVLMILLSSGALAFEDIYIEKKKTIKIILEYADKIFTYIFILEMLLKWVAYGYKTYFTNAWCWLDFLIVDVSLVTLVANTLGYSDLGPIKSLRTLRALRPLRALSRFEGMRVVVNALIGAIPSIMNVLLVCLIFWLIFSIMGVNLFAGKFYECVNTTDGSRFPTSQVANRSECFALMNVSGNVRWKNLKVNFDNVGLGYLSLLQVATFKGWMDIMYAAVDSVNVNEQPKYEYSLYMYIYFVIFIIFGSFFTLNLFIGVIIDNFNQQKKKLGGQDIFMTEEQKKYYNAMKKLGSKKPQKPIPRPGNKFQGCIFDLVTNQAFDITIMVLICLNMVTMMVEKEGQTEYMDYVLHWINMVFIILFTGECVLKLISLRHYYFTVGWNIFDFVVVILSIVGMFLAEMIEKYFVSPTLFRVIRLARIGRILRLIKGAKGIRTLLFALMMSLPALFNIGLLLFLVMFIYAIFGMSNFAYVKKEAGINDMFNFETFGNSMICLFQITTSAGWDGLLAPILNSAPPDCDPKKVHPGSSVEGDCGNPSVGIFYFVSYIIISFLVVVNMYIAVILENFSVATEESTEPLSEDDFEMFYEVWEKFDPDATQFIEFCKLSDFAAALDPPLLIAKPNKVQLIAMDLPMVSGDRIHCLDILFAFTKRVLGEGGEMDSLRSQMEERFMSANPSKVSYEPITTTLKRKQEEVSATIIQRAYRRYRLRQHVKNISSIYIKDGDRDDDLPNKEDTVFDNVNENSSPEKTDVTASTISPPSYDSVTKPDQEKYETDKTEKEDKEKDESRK

COc1cc(C(F)(F)F)ccc1-c1ncnc2cc(S(=O)(=O)Nc3nccs3)ccc12
IC50 [1]: 160 nM | Papp [2]: 31 ×10⁻⁶ cm/s | pKa [3]: 6.5 | IC50 [4]: 3500 nM | IC50 [5]: 130 nM | IC50 [6]: 21000 nM | clearance [7]: 0.217 mL/min/kg | half-life [8]: 1.9 h | half-life [9]: 18 h | Tmax [10]: 1.7 h | bioavailability [11]: 100% | dose excreted at 24 h [12]: 0.02% | Activity (Mus musculus [13]): Dose-dependent effect | concentration at 0.5 h [14]: 3.1 µM | concentration at 0.5 h [15]: 22 µM | Cp(f) [16]: 0.76 µM | Cp(f) [17]: 5.1 µM | Activity (Mus musculus [18]): Non-Toxic
